Our source for the MIC values is ChEMBL document CHEMBL1287650, “Structural modification of a specific antimicrobial lead against Helicobacter pylori discovered from traditional Chinese medicine and a structure-activity relationship study” (2010).

Values after ≈ are worked out from the molar mass of the structure shown.

What all share (assay type): functional
One assay concerns Staphylococcus aureus. As to the kind of experiment: Antibacterial activity against Staphylococcus aureus ATCC 25923 after 18 hrs. As to conditions: ATCC 25923, 18 h.
A further assay deals with Helicobacter pylori. The experiment in a line: Antibacterial activity against Helicobacter pylori SS1 assessed as inhibition of visible growth after 96 hrs by agar dilution method. As to conditions: SS1, 96 h. An outline of the steps:
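Agar dilution on Columbia Blood Agar Base with 7% defibrinated sheep blood; compounds dissolved in minimal DMSO, two-fold serial dilutions mixed into medium. Inoculum: cells in saline at 10⁸ CFU/mL. Incubated 37 °C, 96 h, 5% O₂/10% CO₂/85% N₂. DMSO-only blank and metronidazole positive control run alongside. MIC = lowest concentration completely inhibiting visible growth.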

In assay [1] the test system is Staphylococcus epidermidis. As to the kind of experiment: Antibacterial activity against Staphylococcus epidermidis ATCC 12228 after 18 hrs. Particulars: ATCC 12228, 18 h.
The next assay deals with Micrococcus luteus. The experiment in a line: Antibacterial activity against Micrococcus luteus ATCC 9341 after 18 hrs. As to conditions: ATCC 9341, 18 h.
A further assay relates to Bacillus subtilis. As to the kind of experiment: Antibacterial activity against Bacillus subtilis CMCC 63501 after 18 hrs. Particulars: CMCC 63501, 18 h.
A further assay relates to Escherichia coli. As to the kind of experiment: Antibacterial activity against Escherichia coli ATCC 25922 after 18 hrs. As to conditions: ATCC 25922, 18 h.
In the next assay the test system is Shigella flexneri. The experiment in a line: Antibacterial activity against Shigella flexneri F2a after 18 hrs.
The subject of another assay is Pseudomonas aeruginosa. As to the kind of experiment: Antibacterial activity against Pseudomonas aeruginosa ATCC 14502 after 18 hrs. As to conditions: ATCC 14502, 18 h.
A further assay relates to Candida albicans. As to the kind of experiment: Antifungal activity against Candida albicans ATCC 1600 after 48 hrs. As to conditions: ATCC 1600, 48 h. An outline of the steps:
(§1)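 Fungi grown in Sabouraud dextrose broth at 37 °C for 48 h with compounds and positive control dissolved in DMSO; DMSO-only cultures served as blank controls.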

Assay [2] can be described thus: Antifungal activity against Saccharomyces sake after 48 hrs. Particulars: Saccharomyces sp. An outline of the steps:
as §1

The next assay relates to Trichophyton rubrum. As to the kind of experiment: Antifungal activity against Trichophyton rubrum after 48 hrs. An outline of the steps:
as §1

Another assay concerns Nannizzia gypsea. The experiment in a line: Antifungal activity against Microsporum gypseum after 48 hrs. In outline: as §1

Take `Cc1cc(=O)oc2cc3occc3cc12`: the minimal inhibitory concentration (MIC) with Staphylococcus aureus was more than 64 mg/L; with Helicobacter pylori it was 0.39 mg/L (≈ 1.95 µM); in [1], more than 64 mg/L; against Micrococcus luteus, more than 64 mg/L; against Bacillus subtilis, more than 64 mg/L; against Escherichia coli it was more than 64 mg/L. Further, the MIC (in the assay with Shigella flexneri; against Pseudomonas aeruginosa; against Candida albicans; in assay [2]; against Trichophyton rubrum; in the assay with Nannizzia gypsea) was more than 64 mg/L each time.

`COc1ccc(NCc2c3ccoc3c(OC)c3oc(=O)ccc23)cc1`: in the assay with Helicobacter pylori, the MIC was found to be 12.5 mg/L (≈ 35.6 µM).

For `CCCCOCc1cc2cc3ccc(=O)oc3cc2o1`, in the assay on Helicobacter pylori, the MIC was 50 mg/L (≈ 184 µM).

Turning to `COc1c2occc2c(Br)c2ccc(=O)oc12`, the MIC in the assay with Helicobacter pylori was more than 50 mg/L.

For `COCc1c2ccoc2c(OC)c2oc(=O)ccc12`, the MIC in the assay with Helicobacter pylori was more than 50 mg/L.

As to `COc1c2occc2c(CCl)c2ccc(=O)oc12`, the MIC in the assay with Helicobacter pylori was 25 mg/L (≈ 94.5 µM).

`O=c1ccc2cc3ccoc3cc2o1` [PSORALEN]: the MIC against Staphylococcus aureus is more than 64 mg/L; in the assay on Helicobacter pylori it was 6.25 mg/L (≈ 33.6 µM); in assay [1], more than 64 mg/L; against Micrococcus luteus it was more than 64 mg/L; with Bacillus subtilis, more than 64 mg/L; with Escherichia coli it was more than 64 mg/L. Moreover, the MIC (against Shigella flexneri; in the assay with Pseudomonas aeruginosa; against Candida albicans; in assay [2]; with Trichophyton rubrum; against Nannizzia gypsea) was more than 64 mg/L each time.

Consider `CC(=O)Oc1c2occc2cc2ccc(=O)oc12`, for which the MIC in the assay with Helicobacter pylori was more than 50 mg/L.

`COc1c2occc2cc2ccc(=O)oc12` [METHOXSALEN]: the MIC with Helicobacter pylori was determined as 25 mg/L (≈ 116 µM).

`O=c1cc(CO)c2cc3ccoc3cc2o1`: the MIC in the assay on Helicobacter pylori was 0.78 mg/L (≈ 3.61 µM).

Regarding `COCc1cc2cc3ccc(=O)oc3cc2o1`, the MIC in the assay with Helicobacter pylori is 50 mg/L (≈ 217 µM).

Regarding `CCOCc1c2ccoc2c(OC)c2oc(=O)ccc12`, in the assay with Helicobacter pylori, the MIC is more than 50 mg/L.

With `CCc1cc(=O)oc2cc3occc3cc12`, the MIC with Helicobacter pylori turned out to be 6.25 mg/L (≈ 29.2 µM).

As for `Cc1ncc([N+](=O)[O-])n1CCO` [METRONIDAZOLE], the MIC with Helicobacter pylori came to 0.5 mg/L (≈ 2.92 µM).

On to `COc1c2occc2c(S(=O)(=O)Nc2ccc([N+](=O)[O-])cc2)c2ccc(=O)oc12`, for which the MIC in the assay with Helicobacter pylori is more than 50 mg/L.

Consider `CCCOCc1c2ccoc2c(OC)c2oc(=O)ccc12`, for which, in the assay with Helicobacter pylori, the MIC is more than 50 mg/L.

As for `CCOC(=O)COc1c2occc2cc2ccc(=O)oc12`, in the assay on Helicobacter pylori, the MIC is more than 50 mg/L.

As for `CCN(CC)Cc1cc2cc3ccc(=O)oc3cc2o1`, the MIC in the assay with Helicobacter pylori is more than 50 mg/L.

Regarding `O=C(O)COc1c2occc2cc2ccc(=O)oc12`, the MIC in the assay on Helicobacter pylori is more than 50 mg/L.

Regarding `O=c1ccc2c([N+](=O)[O-])c3ccoc3c(O)c2o1`, in the assay on Helicobacter pylori, the minimum inhibitory concentration (MIC) is 25 mg/L (≈ 101 µM).

Consider `COc1c2occc2c([N+](=O)[O-])c2ccc(=O)oc12`, for which the MIC against Staphylococcus aureus was more than 64 mg/L; with Helicobacter pylori, 1.56 mg/L (≈ 5.97 µM); in assay [1] it was more than 64 mg/L; against Micrococcus luteus, more than 64 mg/L; in the assay on Bacillus subtilis, more than 64 mg/L; against Escherichia coli, more than 64 mg/L. Besides, the MIC (against Shigella flexneri; against Pseudomonas aeruginosa; with Candida albicans; in assay [2]; in the assay on Trichophyton rubrum; in the assay on Nannizzia gypsea) was more than 64 mg/L in each case.

Turning to `O=Cc1cc(=O)oc2cc3occc3cc12`, in the assay with Helicobacter pylori, the MIC came out at 1.56 mg/L (≈ 7.28 µM).

Regarding `O=c1ccc2cc3cc(Br)oc3cc2o1`, the MIC in the assay on Helicobacter pylori is 6.25 mg/L (≈ 23.6 µM).

Consider `COc1c2occc2c(S(=O)(=O)Oc2ccccc2)c2ccc(=O)oc12`, for which the MIC in the assay on Helicobacter pylori is more than 50 mg/L.

As to `O=c1cc(CBr)c2cc3ccoc3cc2o1`, in the assay with Helicobacter pylori, the MIC is 1.56 mg/L (≈ 5.59 µM).

Regarding `COc1c2occc2c(Cl)c2ccc(=O)oc12`, in the assay with Helicobacter pylori, the MIC was more than 50 mg/L.

Regarding `CC(=O)OCc1cc(=O)oc2cc3occc3cc12`, the MIC with Helicobacter pylori is 1.56 mg/L (≈ 6.04 µM).

With `O=c1cc(-c2ccccc2)c2cc3ccoc3cc2o1`, in the assay with Helicobacter pylori, the MIC is 12.5 mg/L (≈ 47.7 µM).

Regarding `Cc1c2ccoc2cc2oc(=O)ccc12`, the MIC in the assay on Helicobacter pylori worked out at 12.5 mg/L (≈ 62.4 µM).

For `COc1c2occc2c(S(N)(=O)=O)c2ccc(=O)oc12`, in the assay with Helicobacter pylori, the MIC is more than 50 mg/L.

Take `CCN(CC)S(=O)(=O)c1c2ccoc2c(OC)c2oc(=O)ccc12`: the MIC with Helicobacter pylori is more than 50 mg/L.

As to `Cc1coc2cc3oc(=O)ccc3cc12`, the MIC with Helicobacter pylori came out at 12.5 mg/L (≈ 62.4 µM).

Consider `O=c1ccc2cc3ccoc3c(O)c2o1` [XANTHOTOXOL], for which the MIC in the assay on Helicobacter pylori is more than 50 mg/L.

With `CC(=O)Oc1c2occc2c([N+](=O)[O-])c2ccc(=O)oc12`, the MIC in the assay with Helicobacter pylori came to 25 mg/L (≈ 86.4 µM).

As for `COc1c2occc2c(/N=C/c2ccccc2)c2ccc(=O)oc12`, the MIC with Helicobacter pylori was more than 50 mg/L.

`COc1ccc(NS(=O)(=O)c2c3ccoc3c(OC)c3oc(=O)ccc23)cc1`: the MIC in the assay on Helicobacter pylori is more than 50 mg/L.

For `CCOc1c2occc2cc2ccc(=O)oc12`, the MIC with Helicobacter pylori was more than 50 mg/L.

For `COc1c2occc2c(N)c2ccc(=O)oc12`, the MIC in the assay with Helicobacter pylori was found to be 25 mg/L (≈ 108 µM).

In the case of `CCCCOCc1c2ccoc2c(OC)c2oc(=O)ccc12`, in the assay on Helicobacter pylori, the MIC was 50 mg/L (≈ 165 µM).

For `O=c1ccc2cc3cc(CCl)oc3cc2o1`, the MIC in the assay on Helicobacter pylori was more than 50 mg/L.

Consider `CCCc1cc(=O)oc2cc3occc3cc12`, for which the MIC in the assay on Helicobacter pylori amounted to 12.5 mg/L (≈ 54.8 µM).

Take `CCN(CC)Cc1c2ccoc2c(OC)c2oc(=O)ccc12`: the MIC in the assay with Helicobacter pylori was more than 50 mg/L.

For the compound `COc1c2occc2c(S(=O)(=O)OC)c2ccc(=O)oc12`, in the assay on Helicobacter pylori, the MIC is more than 50 mg/L.

Regarding `O=c1cc(C(F)(F)F)c2cc3ccoc3cc2o1`, the MIC in the assay with Helicobacter pylori amounted to 12.5 mg/L (≈ 49.2 µM).

As to `CCOCc1cc2cc3ccc(=O)oc3cc2o1`, the MIC in the assay on Helicobacter pylori was more than 50 mg/L.

Take `CC(=O)OCc1cc2cc3ccc(=O)oc3cc2o1`: in the assay with Helicobacter pylori, the minimum inhibitory concentration (MIC) was more than 50 mg/L.

Consider `COc1c2occc2c(CNc2ccc([N+](=O)[O-])cc2)c2ccc(=O)oc12`, for which the MIC in the assay on Helicobacter pylori was more than 50 mg/L.

Consider `O=c1ccc2cc3cc(Cl)oc3cc2o1`, for which the MIC in the assay with Helicobacter pylori was determined as 6.25 mg/L (≈ 28.3 µM).

Take `O=c1ccc2cc3cc([N+](=O)[O-])oc3cc2o1`: the MIC in the assay on Helicobacter pylori was 3.12 mg/L (≈ 13.5 µM).
